According to ChEMBL document CHEMBL5247575 (J Med Chem, 2018):

The compounds below were run on Acinetobacter baumannii (assay: Synergistic antibacterial activity against Acinetobacter baumannii PR476 producing OXA-24/40 assessed as cefepime MIC at 8 ug/ml by broth microdilution method). Details: dose 8 µg/ml.
Format: functional

Compound | MIC [µg/mL]
O=C(NNC(=O)[C@@H]1CC[C@@H]2CN1C(=O)N2OS(=O)(=O)O)[C@@H]1CCNC1 | 2

The compounds below were run on Klebsiella pneumoniae (assay: Synergistic antibacterial activity against Klebsiella pneumoniae 11978 producing OXA-48 assessed as cefepime MIC at 8 ug/ml by broth microdilution method). Details: dose 8 µg/ml.
Format: functional
Method in brief: (§1)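 Broth microdilution per CLSI guidelines, using custom frozen panels. […] Each partner drug was also tested alone. MICs were run in triplicate and the modal value is reported.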

Compound | MIC [µg/mL]
O=C(NNC(=O)[C@@H]1CC[C@@H]2CN1C(=O)N2OS(=O)(=O)O)[C@@H]1CCNC1 | ≤ 0.12

The compounds below were run on Acinetobacter baumannii (assay: Synergistic antibacterial activity against ADC deleted Acinetobacter baumannii transfected with pWH1266 producing OXA-24/40 assessed as cefepime MIC at 8 ug/ml by broth microdilution method). Details: dose 8 µg/ml.
Format: functional

Compound | MIC [µg/mL]
O=C(NNC(=O)[C@@H]1CC[C@@H]2CN1C(=O)N2OS(=O)(=O)O)[C@@H]1CCNC1 | 16

What follows are compounds tested on Acinetobacter baumannii (assay: Synergistic antibacterial activity against ADC deleted Acinetobacter baumannii transfected with pWH1266 OXA-23 assessed as cefepime MIC at 4 ug/ml by broth microdilution method). Details: dose 4 µg/ml.
Format: functional

Compound | MIC [µg/mL]
O=C(NNC(=O)[C@@H]1CC[C@@H]2CN1C(=O)N2OS(=O)(=O)O)[C@@H]1CCNC1 | 16

The compounds below were run on Klebsiella pneumoniae (assay: Synergistic antibacterial activity against Klebsiella pneumoniae 977/1916 producing KPC-3 assessed as meropenem MIC at 8 ug/ml by broth microdilution method). Details: dose 8 µg/ml.
Format: functional

Compound | MIC [µg/mL]
O=C(NNC(=O)[C@@H]1CC[C@@H]2CN1C(=O)N2OS(=O)(=O)O)[C@@H]1CCNC1 | ≤ 0.12

What follows are compounds tested on Acinetobacter baumannii (assay: Synergistic antibacterial activity against Acinetobacter baumannii PR448 producing OXA-23 assessed as meropenem MIC at 8 ug/ml by broth microdilution method). Details: dose 8 µg/ml.
Format: functional

Compound | MIC [µg/mL]
O=C(NNC(=O)[C@@H]1CC[C@@H]2CN1C(=O)N2OS(=O)(=O)O)[C@@H]1CCNC1 | > 16

What follows are compounds tested on Klebsiella pneumoniae (assay: Synergistic antibacterial activity against Klebsiella pneumoniae 977/1916 producing KPC-3 assessed as cefepime MIC at 8 ug/ml by broth microdilution method). Details: dose 8 µg/ml.
Format: functional

Compound | MIC [µg/mL]
O=C(NNC(=O)[C@@H]1CC[C@@H]2CN1C(=O)N2OS(=O)(=O)O)[C@@H]1CCNC1 | ≤ 0.12

What follows are compounds tested on Klebsiella pneumoniae (assay: Synergistic antibacterial activity against Klebsiella pneumoniae 972/1910 producing KPC-3 assessed as cefepime MIC at 4 ug/ml by broth microdilution method). Details: dose 4 µg/ml.
Format: functional

Compound | MIC [µg/mL]
O=C(NNC(=O)[C@@H]1CC[C@@H]2CN1C(=O)N2OS(=O)(=O)O)[C@@H]1CCNC1 | ≤ 0.12

The compounds below were run on Klebsiella pneumoniae (assay: Synergistic antibacterial activity against Klebsiella pneumoniae jefferson 1773 producing OXA-181 assessed as cefepime MIC at 8 ug/ml by broth microdilution method). Details: dose 8 µg/ml.
Format: functional

Compound | MIC [µg/mL]
O=C(NNC(=O)[C@@H]1CC[C@@H]2CN1C(=O)N2OS(=O)(=O)O)[C@@H]1CCNC1 | ≤ 0.12

What follows are compounds tested on Klebsiella pneumoniae (assay: Synergistic antibacterial activity against Klebsiella pneumoniae CAV 1636 producing OXA-181 assessed as cefepime MIC at 8 ug/ml by broth microdilution method). Details: dose 8 µg/ml.
Format: functional

Compound | MIC [µg/mL]
O=C(NNC(=O)[C@@H]1CC[C@@H]2CN1C(=O)N2OS(=O)(=O)O)[C@@H]1CCNC1 | ≤ 0.12

The compounds below were run on Bacteria (assay: Inhibition of bacteria ADC-7 assessed as Koff rate using nitrocefin as substrate incubated for 30 mins). Details: not given.

Compound | K
O=C(NNC(=O)[C@@H]1CC[C@@H]2CN1C(=O)N2OS(=O)(=O)O)[C@@H]1CCNC1 | 9 10^-4/s

The compounds below were run on Escherichia coli (assay: Synergistic antibacterial activity against Escherichia coli DH10B transfected with pBR322-catI-KPC-2 assessed as cefepime MIC at 4 ug/ml by broth microdilution method). Details: dose 4 µg/ml.
Format: functional
Method in brief: as §1

Compound | MIC [µg/mL]
O=C(NNC(=O)[C@@H]1CC[C@@H]2CN1C(=O)N2OS(=O)(=O)O)[C@@H]1CCNC1 | ≤ 0.12

The compounds below were run on Pseudomonas aeruginosa (assay: Synergistic antibacterial activity against Pseudomonas aeruginosa 795 assessed as cefepime MIC at 4 ug/ml by broth microdilution method). Details: dose 4 µg/ml.
Format: functional

Compound | MIC [µg/mL]
O=C(NNC(=O)[C@@H]1CC[C@@H]2CN1C(=O)N2OS(=O)(=O)O)[C@@H]1CCNC1 | 0.5

What follows are compounds tested on Acinetobacter baumannii (assay: Synergistic antibacterial activity against Acinetobacter baumannii PR359 producing OXA-23 assessed as meropenem MIC at 8 ug/ml by broth microdilution method). Details: dose 8 µg/ml.
Format: functional
Method in brief: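 Broth microdilution per CLSI guidelines in frozen panels. Test compound held at fixed 8 mg/L while the partner β-lactam concentration was increased. Run in triplicate; modal MIC reported.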

Compound | MIC [µg/mL]
O=C(NNC(=O)[C@@H]1CC[C@@H]2CN1C(=O)N2OS(=O)(=O)O)[C@@H]1CCNC1 | > 16

Each compound was assayed on Klebsiella pneumoniae (assay: Synergistic antibacterial activity against Klebsiella pneumoniae 1354/2241 producing KPC-3 assessed as cefepime MIC at 8 ug/ml by broth microdilution method). Details: dose 8 µg/ml.
Format: functional
Method in brief: as §1

Compound | MIC [µg/mL]
O=C(NNC(=O)[C@@H]1CC[C@@H]2CN1C(=O)N2OS(=O)(=O)O)[C@@H]1CCNC1 | ≤ 0.12

The compounds below were run on Pseudomonas aeruginosa (assay: Synergistic antibacterial activity against Pseudomonas aeruginosa 839 assessed as cefepime MIC at 4 ug/ml by broth microdilution method). Details: dose 4 µg/ml.
Format: functional

Compound | MIC [µg/mL]
O=C(NNC(=O)[C@@H]1CC[C@@H]2CN1C(=O)N2OS(=O)(=O)O)[C@@H]1CCNC1 | ≤ 0.12

These compounds were tested on Escherichia coli (assay: Synergistic antibacterial activity against Escherichia coli DH10B transfected with pBC SK (-) OXA-48 assessed as meropenem MIC at 8 ug/ml by broth microdilution method). Details: dose 8 µg/ml.
Format: functional
Method in brief: as §1

Compound | MIC [µg/mL]
O=C(NNC(=O)[C@@H]1CC[C@@H]2CN1C(=O)N2OS(=O)(=O)O)[C@@H]1CCNC1 | ≤ 0.12

The compounds below were run on Escherichia coli (assay: Synergistic antibacterial activity against Escherichia coli DH10B transfected with pBC SK (-) KPC-3 assessed as meropenem MIC at 4 ug/ml by broth microdilution method). Details: dose 4 µg/ml.
Format: functional

Compound | MIC [µg/mL]
O=C(NNC(=O)[C@@H]1CC[C@@H]2CN1C(=O)N2OS(=O)(=O)O)[C@@H]1CCNC1 | ≤ 0.12

Each compound was assayed on Acinetobacter baumannii (assay: Synergistic antibacterial activity against ADC deleted Acinetobacter baumannii assessed as cefepime MIC at 4 ug/ml by broth microdilution method). Details: dose 4 µg/ml.
Format: functional

Compound | MIC [µg/mL]
O=C(NNC(=O)[C@@H]1CC[C@@H]2CN1C(=O)N2OS(=O)(=O)O)[C@@H]1CCNC1 | 0.5

What follows are compounds tested on Klebsiella pneumoniae (assay: Synergistic antibacterial activity against Klebsiella pneumoniae 901/1860 producing KPC-3 assessed as meropenem MIC at 4 ug/ml by broth microdilution method). Details: dose 4 µg/ml.
Format: functional

Compound | MIC [µg/mL]
O=C(NNC(=O)[C@@H]1CC[C@@H]2CN1C(=O)N2OS(=O)(=O)O)[C@@H]1CCNC1 | ≤ 0.12

The compounds below were run on Acinetobacter baumannii (assay: Synergistic antibacterial activity against Acinetobacter baumannii PR319 producing OXA-23/24/40 assessed as meropenem MIC at 8 ug/ml by broth microdilution method). Details: dose 8 µg/ml.
Format: functional

Compound | MIC [µg/mL]
O=C(NNC(=O)[C@@H]1CC[C@@H]2CN1C(=O)N2OS(=O)(=O)O)[C@@H]1CCNC1 | > 16

The compounds below were run on Klebsiella pneumoniae (assay: Synergistic antibacterial activity against Klebsiella pneumoniae 1108/1989 producing KPC-3 assessed as cefepime MIC at 4 ug/ml by broth microdilution method). Details: dose 4 µg/ml.
Format: functional
Method in brief: as §1

Compound | MIC [µg/mL]
O=C(NNC(=O)[C@@H]1CC[C@@H]2CN1C(=O)N2OS(=O)(=O)O)[C@@H]1CCNC1 | ≤ 0.12

These compounds were tested on Klebsiella pneumoniae (assay: Synergistic antibacterial activity against Klebsiella pneumoniae CAV 1543 producing OXA-48 assessed as meropenem MIC at 8 ug/ml by broth microdilution method). Details: dose 8 µg/ml.
Format: functional

Compound | MIC [µg/mL]
O=C(NNC(=O)[C@@H]1CC[C@@H]2CN1C(=O)N2OS(=O)(=O)O)[C@@H]1CCNC1 | ≤ 0.12

What follows are compounds tested on Pseudomonas aeruginosa (assay: Synergistic antibacterial activity against Pseudomonas aeruginosa 776 assessed as cefepime MIC at 4 ug/ml by broth microdilution method). Details: dose 4 µg/ml.
Format: functional

Compound | MIC [µg/mL]
O=C(NNC(=O)[C@@H]1CC[C@@H]2CN1C(=O)N2OS(=O)(=O)O)[C@@H]1CCNC1 | 16

What follows are compounds tested on Acinetobacter baumannii (assay: Synergistic antibacterial activity against Acinetobacter baumannii PR363 producing OXA-23 assessed as meropenem MIC at 4 ug/ml by broth microdilution method). Details: dose 4 µg/ml.
Format: functional

Compound | MIC [µg/mL]
O=C(NNC(=O)[C@@H]1CC[C@@H]2CN1C(=O)N2OS(=O)(=O)O)[C@@H]1CCNC1 | > 16

The compounds below were run on Klebsiella pneumoniae (assay: Synergistic antibacterial activity against Klebsiella pneumoniae 440/1360 producing KPC-2 assessed as cefepime MIC at 8 ug/ml by broth microdilution method). Details: dose 8 µg/ml.
Format: functional
Method in brief: as §1

Compound | MIC [µg/mL]
O=C(NNC(=O)[C@@H]1CC[C@@H]2CN1C(=O)N2OS(=O)(=O)O)[C@@H]1CCNC1 | ≤ 0.12

The compounds below were run on Klebsiella pneumoniae (assay: Synergistic antibacterial activity against Klebsiella pneumoniae 660/1568 producing KPC-3 assessed as meropenem MIC at 8 ug/ml by broth microdilution method). Details: dose 8 µg/ml.
Format: functional
Method in brief: as §1

Compound | MIC [µg/mL]
O=C(NNC(=O)[C@@H]1CC[C@@H]2CN1C(=O)N2OS(=O)(=O)O)[C@@H]1CCNC1 | ≤ 0.12

The compounds below were run on Klebsiella pneumoniae (assay: Synergistic antibacterial activity against Klebsiella pneumoniae 729/1679 producing KPC-3 assessed as meropenem MIC at 8 ug/ml by broth microdilution method). Details: dose 8 µg/ml.
Format: functional
Method in brief: as §1

Compound | MIC [µg/mL]
O=C(NNC(=O)[C@@H]1CC[C@@H]2CN1C(=O)N2OS(=O)(=O)O)[C@@H]1CCNC1 | ≤ 0.12

What follows are compounds tested on Escherichia coli (assay: Synergistic antibacterial activity against Escherichia coli DH10B transfected with pBC SK (-) PDC-3 assessed as meropenem MIC at 8 ug/ml by broth microdilution method). Details: dose 8 µg/ml.
Format: functional
Method in brief: as §1

Compound | MIC [µg/mL]
O=C(NNC(=O)[C@@H]1CC[C@@H]2CN1C(=O)N2OS(=O)(=O)O)[C@@H]1CCNC1 | ≤ 0.12

What follows are compounds tested on Acinetobacter baumannii (assay: Synergistic antibacterial activity against Acinetobacter baumannii PR476 producing OXA-24/40 assessed as meropenem MIC at 4 ug/ml by broth microdilution method). Details: dose 4 µg/ml.
Format: functional

Compound | MIC [µg/mL]
O=C(NNC(=O)[C@@H]1CC[C@@H]2CN1C(=O)N2OS(=O)(=O)O)[C@@H]1CCNC1 | 0.25

The compounds below were run on Klebsiella pneumoniae (assay: Synergistic antibacterial activity against Klebsiella pneumoniae 1084/1957 producing KPC-3 assessed as cefepime MIC at 4 ug/ml by broth microdilution method). Details: dose 4 µg/ml.
Format: functional
Method in brief: as §1

Compound | MIC [µg/mL]
O=C(NNC(=O)[C@@H]1CC[C@@H]2CN1C(=O)N2OS(=O)(=O)O)[C@@H]1CCNC1 | ≤ 0.12

The compounds below were run on Acinetobacter baumannii (assay: Synergistic antibacterial activity against Acinetobacter baumannii PR420 producing OXA-23/24/40 assessed as meropenem MIC at 4 ug/ml by broth microdilution method). Details: dose 4 µg/ml.
Format: functional

Compound | MIC [µg/mL]
O=C(NNC(=O)[C@@H]1CC[C@@H]2CN1C(=O)N2OS(=O)(=O)O)[C@@H]1CCNC1 | > 16

What follows are compounds tested on Escherichia coli (assay: Synergistic antibacterial activity against Escherichia coli DH10B transfected with pBC SK (-) KPC-3 assessed as meropenem MIC at 8 ug/ml by broth microdilution method). Details: dose 8 µg/ml.
Format: functional

Compound | MIC [µg/mL]
O=C(NNC(=O)[C@@H]1CC[C@@H]2CN1C(=O)N2OS(=O)(=O)O)[C@@H]1CCNC1 | ≤ 0.12

What follows are compounds tested on Klebsiella pneumoniae (assay: Synergistic antibacterial activity against Klebsiella pneumoniae 972/1910 producing KPC-3 assessed as meropenem MIC at 8 ug/ml by broth microdilution method). Details: dose 8 µg/ml.
Format: functional

Compound | MIC [µg/mL]
O=C(NNC(=O)[C@@H]1CC[C@@H]2CN1C(=O)N2OS(=O)(=O)O)[C@@H]1CCNC1 | ≤ 0.12

What follows are compounds tested on Klebsiella pneumoniae (assay: Synergistic antibacterial activity against Klebsiella pneumoniae 11978 producing OXA-48 assessed as meropenem MIC at 8 ug/ml by broth microdilution method). Details: dose 8 µg/ml.
Format: functional
Method in brief: as §1

Compound | MIC [µg/mL]
O=C(NNC(=O)[C@@H]1CC[C@@H]2CN1C(=O)N2OS(=O)(=O)O)[C@@H]1CCNC1 | ≤ 0.12
